Reference: ChEMBL document CHEMBL3286381 (J Med Chem, 2014)

Columns and labels:
[1] = molecular target: T1, Ectonucleoside triphosphate diphosphohydrolase 2 (Homo sapiens) (UniProt Q9Y5L3); experiment: Inhibition of human NTPDase-2 using ATP as substrate assessed as inorganic phosphate release at 100 uM after 15 mins relative to control
T1 sequence (whole entry): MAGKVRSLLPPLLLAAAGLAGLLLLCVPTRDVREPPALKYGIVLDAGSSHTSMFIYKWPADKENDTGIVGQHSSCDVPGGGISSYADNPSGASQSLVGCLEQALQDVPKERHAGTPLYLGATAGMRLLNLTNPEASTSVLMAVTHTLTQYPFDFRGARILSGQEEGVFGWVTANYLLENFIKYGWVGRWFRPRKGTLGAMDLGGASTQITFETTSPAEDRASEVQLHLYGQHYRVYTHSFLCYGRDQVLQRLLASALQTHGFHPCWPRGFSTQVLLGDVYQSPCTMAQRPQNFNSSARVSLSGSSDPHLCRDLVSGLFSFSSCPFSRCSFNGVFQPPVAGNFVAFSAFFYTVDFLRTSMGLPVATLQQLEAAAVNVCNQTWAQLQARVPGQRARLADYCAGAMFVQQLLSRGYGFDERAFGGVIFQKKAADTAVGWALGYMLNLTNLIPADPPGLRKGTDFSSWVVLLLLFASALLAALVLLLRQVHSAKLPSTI
Summary of the method: (§1)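 Protein extracts are from COS-7 cells transiently transfected with human NTPDase1, 2, 3 or 8. Extract is preincubated for 3 min at 37 °C in Tris–Ringer buffer (pH 7.3). […] Three experiments in triplicate.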

[2] = molecular target: T2, Ectonucleoside triphosphate diphosphohydrolase 1 (Homo sapiens) (UniProt P49961); experiment: Inhibition of human NTPDase-1 using ATP as substrate assessed as inorganic phosphate release at 100 uM after 15 mins relative to control; summary of the method: as §1
T2 sequence (whole entry): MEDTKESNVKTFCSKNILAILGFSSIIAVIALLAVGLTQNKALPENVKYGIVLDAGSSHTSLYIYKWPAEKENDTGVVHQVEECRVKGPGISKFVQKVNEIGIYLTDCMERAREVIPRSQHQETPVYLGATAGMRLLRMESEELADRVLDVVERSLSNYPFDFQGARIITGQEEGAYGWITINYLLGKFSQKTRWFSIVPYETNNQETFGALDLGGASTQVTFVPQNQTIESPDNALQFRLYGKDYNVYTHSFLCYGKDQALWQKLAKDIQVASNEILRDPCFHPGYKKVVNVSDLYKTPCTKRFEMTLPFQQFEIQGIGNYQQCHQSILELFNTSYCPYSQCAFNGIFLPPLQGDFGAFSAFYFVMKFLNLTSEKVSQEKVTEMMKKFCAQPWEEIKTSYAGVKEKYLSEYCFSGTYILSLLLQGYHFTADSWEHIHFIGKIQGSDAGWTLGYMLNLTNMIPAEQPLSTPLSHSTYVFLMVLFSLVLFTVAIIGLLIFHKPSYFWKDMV

[3] = molecular target: T3, Ectonucleotide pyrophosphatase/phosphodiesterase family member 3 (Homo sapiens) (UniProt O14638); experiment: Inhibition of human NPP3 using pNP-TMP as substrate at 100 uM after 20 mins by reversed-phase HPLC analysis
T3 sequence (whole entry): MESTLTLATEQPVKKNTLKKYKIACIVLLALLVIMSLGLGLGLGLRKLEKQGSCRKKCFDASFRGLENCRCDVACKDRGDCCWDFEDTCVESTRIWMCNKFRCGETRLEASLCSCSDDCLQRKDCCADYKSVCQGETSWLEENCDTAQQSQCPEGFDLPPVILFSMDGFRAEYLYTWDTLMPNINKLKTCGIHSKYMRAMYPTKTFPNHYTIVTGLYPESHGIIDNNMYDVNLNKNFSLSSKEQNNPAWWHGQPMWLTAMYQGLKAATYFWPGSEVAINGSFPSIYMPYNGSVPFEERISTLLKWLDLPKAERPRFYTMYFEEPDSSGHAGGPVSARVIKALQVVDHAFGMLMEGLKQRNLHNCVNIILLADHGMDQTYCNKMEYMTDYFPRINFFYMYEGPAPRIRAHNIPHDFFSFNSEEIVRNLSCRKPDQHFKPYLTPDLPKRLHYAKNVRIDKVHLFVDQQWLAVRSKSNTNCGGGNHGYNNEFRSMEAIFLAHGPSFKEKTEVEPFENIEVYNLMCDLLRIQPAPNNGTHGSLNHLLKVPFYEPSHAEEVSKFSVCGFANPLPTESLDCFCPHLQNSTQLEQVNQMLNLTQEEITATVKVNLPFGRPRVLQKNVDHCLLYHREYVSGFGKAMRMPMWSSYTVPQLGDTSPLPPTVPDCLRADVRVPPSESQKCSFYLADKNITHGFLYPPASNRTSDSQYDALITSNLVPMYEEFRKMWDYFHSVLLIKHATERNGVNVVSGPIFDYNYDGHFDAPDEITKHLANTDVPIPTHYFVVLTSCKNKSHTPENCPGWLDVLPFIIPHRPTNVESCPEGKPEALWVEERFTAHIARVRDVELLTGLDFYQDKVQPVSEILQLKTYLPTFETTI

[4] = molecular target: T4, Ectonucleoside triphosphate diphosphohydrolase 8 (Homo sapiens) (UniProt Q5MY95); experiment: Inhibition of human NTPDase-8 using ATP as substrate assessed as inorganic phosphate release at 100 uM after 15 mins relative to control; summary of the method: as §1
T4 sequence (whole entry): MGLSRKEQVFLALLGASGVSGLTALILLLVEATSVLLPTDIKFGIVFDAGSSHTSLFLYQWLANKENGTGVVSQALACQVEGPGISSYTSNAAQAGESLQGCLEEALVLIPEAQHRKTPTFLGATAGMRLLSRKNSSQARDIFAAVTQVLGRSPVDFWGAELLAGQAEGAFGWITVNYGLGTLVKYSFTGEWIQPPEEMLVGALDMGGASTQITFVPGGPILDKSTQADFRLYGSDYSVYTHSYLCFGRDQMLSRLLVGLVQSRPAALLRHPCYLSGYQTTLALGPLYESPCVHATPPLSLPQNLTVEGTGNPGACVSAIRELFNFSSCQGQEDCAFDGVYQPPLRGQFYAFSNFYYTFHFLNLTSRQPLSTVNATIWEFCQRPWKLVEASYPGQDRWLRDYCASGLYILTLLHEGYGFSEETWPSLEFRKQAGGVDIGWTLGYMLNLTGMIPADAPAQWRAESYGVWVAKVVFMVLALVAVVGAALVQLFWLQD

In the case of `Nc1ncnc2c1ncn2[C@@H]1O[C@H](COP(=O)(O)CP(=O)(O)OP(O)(O)=S)[C@@H](O)[C@H]1O`, the inhibition [1] is reported as 16.3%, the inhibition [2] is reported as 58.4% and the inhibition [3] is reported as 23%. It also gave an inhibition [4] of 7%.

`Nc1ncnc2c1ncn2[C@@H]1O[C@H](CO[P@@](O)(=S)OP(=O)(O)C(Cl)(Cl)P(=O)(O)O)[C@@H](O)[C@H]1O` gave an inhibition [1] of 9.9%, an inhibition [2] of 0.5% and an inhibition [3] of 23%. For the same compound, the inhibition [4] was 0.5%.

Compound `Nc1ncnc2c1ncn2[C@@H]1O[C@H](CO[P@@](O)(=S)OP(=O)(O)CP(=O)(O)O)[C@@H](O)[C@H]1O` has an inhibition [1] of 12.7%, an inhibition [2] of 21.6% and an inhibition [3] of 23%. It also gave an inhibition [4] of 1.5%.

Work on `Nc1ncnc2c1ncn2[C@@H]1O[C@H](CO[P@](O)(=S)OP(=O)(O)C(Cl)(Cl)P(=O)(O)O)[C@@H](O)[C@H]1O` yielded an inhibition [1] of 11.2%, an inhibition [2] of 0.5% and an inhibition [3] of 23%. It also gave an inhibition [4] of 4.9%.

`Nc1ncnc2c1ncn2[C@@H]1O[C@H](CO[P@](O)(=S)OP(=O)(O)CP(=O)(O)O)[C@@H](O)[C@H]1O` gave an inhibition [1] of 15.4%, an inhibition [2] of 18.7% and an inhibition [3] of 23%. The inhibition [4] was 0.5%.
